Assay outcomes deposited in PubChem BioAssay by several laboratories.
Rows were chosen to be rich in hits. Some 12% of all compounds tested hit in one or more screens of this group.
Cl transport mod: modulators of human KCC2 chloride dependent transport; KCC2 cells, thallium flux FluoZin-2 fluorescence; B-score of Tl+ flux slope (higher = more flux/activation; lower = inhibition) at 10 µM; 190,000 compounds, 2.2% hits; AID 1456;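 active = thallium flux slope and its plate-corrected score both differing from the plate sample mean at a set confidence after two filtering rounds, in either direction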;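 note: slope of fluorescence scaled to starting intensity during 10 to 20 s after thallium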
ROMK mod: human ROMK K+ channel modulation, primary screen; P48048; Tet-inducible ROMK, thallium flux fluorescence; actives lie on both sides; B-score at 10 µM; 130,000 compounds, 2% hits;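 active = signal ratio slope over the read window, or its plate-corrected B-score, at least 3 SD from the plate mean, either direction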;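 note: B-score of the F/F0 ratio slope over 7 to 12 s after thallium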
Lmaj promast: inhibitors of Leishmania major promastigote growth. Leishmania major promastigotes, resazurin fluorescence viability. inhibition, % at 10 µM. 200,000 compounds, 9% hits. AID 1063; in the data active = inhibition above about 50%;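 note: promastigotes grown with compound for 44 hours at 28 °C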
Diaph act CS: activates diaphorase or chemically reduces, flagging diaphorase assay artifacts | activation factor at 20 µM | 190,000 compounds, 0.005% hits | Diaphorase/resazurin coupled assay, resorufin fluorescence, 16 min; stronger effect = higher value; 1 = vehicle wells, 0 = NADH-free wells | AID 1229;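 active = diaphorase activity raised at least twofold by the compound at 20 µM; inactive = activation factor below 2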
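System – purified diaphorase enzyme from Clostridium kluyveri · Input – enzyme 0.07 U/mL final · Also added – final NADH 0.114 mM, resazurin 0.1 mM · Measured by – fluorescence of resorufin, 544 nm excitation, 590 nm emission · Timing – 16 min enzyme reaction, ambient temperature · Measure – resorufin increase flagging diaphorase activators or reducers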
WT yeast gro inh: growth inhibition of WT yeast, mitochondrial fusion screen; inhibition, % at 10 µM; mitochondrial fusion phenotypic screen, WT strain; 190,000 compounds, 2.1% hits; in the data active = inhibition above about 58%; tested in S. cerevisiae
Diaphorase inh: diaphorase inhibition or chemical oxidation counter-screen; 190,000 compounds, 0.69% hits; AID 1217; diaphorase resazurin-to-resorufin fluorescence, NADH, 16 min; bacterial (C. kluyveri) enzyme, not human; inhibition, % at 20 µM;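 active = primary screen inhibition at 20 µM above a set limit, cut at about 50% in these data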;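 note: plate controls were DMSO with full reaction for no effect and wells lacking NADH for full effect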
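Assay system: diaphorase enzyme from Clostridium kluyveri. Quantity: enzyme working solution with 0.14 U/mL diaphorase. Schedule: reaction incubation of 16 min at room temperature. Technique: resorufin fluorescence, excitation 544 nm, emission 590 nm. Controls: No-NADH positive control and DMSO neutral control.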
Starred values were filed as active, the others as inactive.

How did COc1ccc(C(=O)NC(Nc2ccccc2)C(Cl)(Cl)Cl)cc1 (configuration not stated) do in these assays?
Lmaj promast: 99*; Diaph act CS: 0.9; WT yeast gro inh: -1; Diaphorase inh: 12

How did CSc1cccc(NC(=S)N2CCC(N(C)C3CCCCC3)CC2)c1 do in these assays?
Cl transport mod: 0.55; Lmaj promast: 88*; Diaph act CS: 0.9; WT yeast gro inh: -5; Diaphorase inh: 9

How did COc1ccc(-c2cc(-c3nnc(COC(=O)c4ccncc4)o3)c3ccccc3n2)cc1OC do in these assays?
Cl transport mod: -0.61; ROMK mod: -0.079; Lmaj promast: 2; Diaph act CS: 0.9; WT yeast gro inh: -1; Diaphorase inh: 11

Results for O=C(NCCCCc1ccccc1)C1CC(c2cccc([N+](=O)[O-])c2)=NO1 (configuration not stated) ?
Cl transport mod: -3.3; Lmaj promast: 3; Diaph act CS: 0.8; WT yeast gro inh: 11; Diaphorase inh: 16

Results for COc1cccc2sc(N(CCN(C)C)C(=O)/C=C/c3cccs3)nc12 ?
Cl transport mod: 0.44; ROMK mod: -0.28; Lmaj promast: 7; Diaph act CS: 1.1; WT yeast gro inh: 16; Diaphorase inh: -10

How did CC(=O)N1CCC2(CC1)C/C(=N\NC(=S)Nc1ccc(C)cc1)c1cc(O)ccc1O2 do in these assays?
Cl transport mod: -1.3; ROMK mod: 0.47; Lmaj promast: 0; Diaph act CS: 0.5; WT yeast gro inh: 6; Diaphorase inh: 54*

What do the screens show for `N/C(=N\NC(=O)c1sccc1OCc1ccc(Cl)cc1Cl)c1ccccn1`?
Cl transport mod: -1.5; ROMK mod: -1.7; Lmaj promast: 100*; Diaph act CS: 1.3; WT yeast gro inh: 38; Diaphorase inh: -26

Results for COc1ccc(C(C(=O)NCc2ccccc2)N(Cc2ccco2)C(=O)c2cnccn2)cc1 (configuration not stated) ?
Cl transport mod: -0.34; Lmaj promast: 5; Diaph act CS: 0.9; WT yeast gro inh: -16; Diaphorase inh: 6

What do the screens show for `CC(C)CCC(CC(C)O)C(=O)NNC(=S)Nc1ccccc1` (configuration not stated)?
Cl transport mod: -0.22

Results for CCSc1nnc(-c2cccc(S(=O)(=O)N(C)C)c2)n1-c1cc(OC)ccc1OC ?
Cl transport mod: -0.31; Lmaj promast: -4; Diaph act CS: 0.8; WT yeast gro inh: -18; Diaphorase inh: 20

What do the screens show for `CCOC(=O)C1=C(N)n2c(s/c(=C\c3cccs3)c2=O)=C(C(=O)OCC)C1c1cccs1` (configuration not stated)?
Lmaj promast: -4; Diaph act CS: 0.9; WT yeast gro inh: 13; Diaphorase inh: 12

What do the screens show for `Fc1ccc(NC(=S)NC2CCN(Cc3ccccc3)CC2)cc1`?
Cl transport mod: -0.83; ROMK mod: -0.62; Lmaj promast: 89*; Diaph act CS: 0.9; WT yeast gro inh: 5; Diaphorase inh: 12

What do the screens show for `Cn1ccnc1C1CCCCN1Cc1nc(-c2ccc3c(c2)OCO3)no1` (configuration not stated)?
Cl transport mod: -0.46; ROMK mod: -0.086; Lmaj promast: 15; Diaph act CS: 1; WT yeast gro inh: 3; Diaphorase inh: 2

Results for COc1ccc(S(=O)(=O)NCC(c2cccnc2)N2CCN(c3ccccc3)CC2)cc1C (configuration not stated) ?
Cl transport mod: 0.85; ROMK mod: -0.092; Lmaj promast: 97*; Diaph act CS: 1.1; WT yeast gro inh: -5; Diaphorase inh: -12

How did CC(=O)Nc1ccc(Nc2cc(C)nc3c(-c4ccccc4)c(C)nn23)cc1 do in these assays?
Cl transport mod: -2.1; ROMK mod: -0.17; Lmaj promast: 85*; Diaph act CS: 0.8; WT yeast gro inh: 25; Diaphorase inh: 22

What do the screens show for `O=C(c1cccs1)C1CCCN(Cc2nc(Cc3ccccc3F)no2)C1` (configuration not stated)?
Cl transport mod: -1.9; ROMK mod: -0.56; Lmaj promast: 78*; Diaph act CS: 0.6; WT yeast gro inh: -2; Diaphorase inh: 35

How did N/C(Cc1ccc([N+](=O)[O-])cc1)=N\OC(=O)c1ccccc1Br do in these assays?
Cl transport mod: -0.27; ROMK mod: -0.032; Lmaj promast: 94*; Diaph act CS: 0.9; WT yeast gro inh: -37; Diaphorase inh: 12

Results for Cc1ccc(-n2cc(CNCCc3ncc(C)[nH]3)c(-c3ccc(F)cc3)n2)cc1 ?
ROMK mod: -0.92; Lmaj promast: 100*; WT yeast gro inh: 49

How did N#CCC(=O)N/N=C/c1cc([N+](=O)[O-])ccc1N1CCOCC1 do in these assays?
Cl transport mod: 1.3; ROMK mod: -0.23; Lmaj promast: -8; Diaph act CS: 0.9; WT yeast gro inh: 10; Diaphorase inh: 14

Results for COC(=O)C1=C(C)N(c2cc(C)cc(C)c2)/C(=C/c2ccc(O)cc2)C1=O ?
ROMK mod: -1.2; Lmaj promast: 99*; Diaph act CS: 0.8; WT yeast gro inh: -5; Diaphorase inh: 17

Results for CN(C(=S)Nc1ccc(Oc2ccccc2)cc1)C1CCCCC1 ?
Cl transport mod: -2.9; ROMK mod: -0.79; Lmaj promast: 24; Diaph act CS: 0.8; WT yeast gro inh: 68*; Diaphorase inh: 18

How did O=C(/C=C/c1cccc([N+](=O)[O-])c1)N1CCOCC1 do in these assays?
Cl transport mod: 0.65; ROMK mod: 1.2; Lmaj promast: 38; Diaph act CS: 1; WT yeast gro inh: 9; Diaphorase inh: 2

What do the screens show for `COc1cccc(/C=C2\SC(=O)NC2=O)c1OCc1ccc(C(=O)O)cc1`?
Cl transport mod: -0.19; ROMK mod: 0.66; Lmaj promast: -6; Diaph act CS: 0.7; WT yeast gro inh: -14; Diaphorase inh: 29

Results for S=C(Nc1ccc2nsnc2c1)NC1CCCCC1 ?
Cl transport mod: 0.16; Lmaj promast: 82*; Diaph act CS: 0.6; WT yeast gro inh: 30; Diaphorase inh: 41

What do the screens show for `CN(C)S(=O)(=O)c1ccc(N2CCCC2)c(C(=O)Nc2nc(-c3cc(F)ccc3F)cs2)c1`?
Cl transport mod: -2.3; Lmaj promast: 84*; Diaph act CS: 0.9; WT yeast gro inh: 15; Diaphorase inh: 6

How did CCc1c(C)nc2cc(-c3cc(OC)cc(OC)c3)nn2c1N1CCCC1 do in these assays?
Cl transport mod: -0.71; ROMK mod: -0.75; Lmaj promast: 26; Diaph act CS: 0.8; WT yeast gro inh: 55; Diaphorase inh: 16
